# Laboratory results from article PMC5010496 (Cancer research, 2016).
# Key:
# CAG myeloma cells = test: Caspase3/7-GLO apoptosis assay, CAG; assay type: cell-based, human
# In short: (§1)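 Myeloma cells in complete medium were pre-treated for 1 hr with JNK inhibitor or DMSO vehicle, then given or not given 30 μM test peptide, for 9 hr total. Caspase 3/7 activity was read by Caspase3/7-GLO luminescence and expressed as fold increase over vehicle alone (set to 1.0).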
# MM.1R myeloma cells = test: Caspase3/7-GLO apoptosis assay, MM.1R; assay type: cell-based, human; settings: MM.1R cells
# In short: as §1
# CAG myeloma xenografts = test: CAG myeloma xenograft growth and tumor angiogenesis in nude mice; assay type: in vivo, mouse; settings: Alzet pump 3.65 mg/kg/day, 4 weeks
# [1] = molecular target: IGF1R and αvβ5 integrin complex with Sdc1 (Homo sapiens, UniProt P06756+P08069+P18084); test: Immunoprecipitation of Sdc1 with competing SSTN peptides; assay type: binding
# IGF1R and αvβ5 integrin complex with Sdc1, sequence (P08069 31-736 limits assumed): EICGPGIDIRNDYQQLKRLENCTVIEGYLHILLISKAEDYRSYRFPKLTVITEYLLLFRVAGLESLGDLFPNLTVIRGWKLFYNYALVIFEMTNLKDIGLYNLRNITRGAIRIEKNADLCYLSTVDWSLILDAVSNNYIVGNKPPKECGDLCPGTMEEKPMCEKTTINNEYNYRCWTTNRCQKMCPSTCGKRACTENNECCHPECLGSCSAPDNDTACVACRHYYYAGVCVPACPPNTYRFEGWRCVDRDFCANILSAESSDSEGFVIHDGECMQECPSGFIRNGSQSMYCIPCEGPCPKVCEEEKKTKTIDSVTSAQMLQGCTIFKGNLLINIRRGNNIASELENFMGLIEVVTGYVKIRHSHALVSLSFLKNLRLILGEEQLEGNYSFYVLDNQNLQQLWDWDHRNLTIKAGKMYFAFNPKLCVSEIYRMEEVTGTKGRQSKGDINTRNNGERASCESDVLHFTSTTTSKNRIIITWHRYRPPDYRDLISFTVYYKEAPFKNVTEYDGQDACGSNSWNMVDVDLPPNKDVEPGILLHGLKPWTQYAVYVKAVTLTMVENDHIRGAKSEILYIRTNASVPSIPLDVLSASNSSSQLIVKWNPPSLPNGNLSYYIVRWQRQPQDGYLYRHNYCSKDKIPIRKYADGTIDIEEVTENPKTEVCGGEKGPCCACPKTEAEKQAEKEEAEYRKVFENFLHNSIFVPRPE
# IGF1R and αvβ5 integrin complex with Sdc1, sequence (P08069 741-1367 limits assumed): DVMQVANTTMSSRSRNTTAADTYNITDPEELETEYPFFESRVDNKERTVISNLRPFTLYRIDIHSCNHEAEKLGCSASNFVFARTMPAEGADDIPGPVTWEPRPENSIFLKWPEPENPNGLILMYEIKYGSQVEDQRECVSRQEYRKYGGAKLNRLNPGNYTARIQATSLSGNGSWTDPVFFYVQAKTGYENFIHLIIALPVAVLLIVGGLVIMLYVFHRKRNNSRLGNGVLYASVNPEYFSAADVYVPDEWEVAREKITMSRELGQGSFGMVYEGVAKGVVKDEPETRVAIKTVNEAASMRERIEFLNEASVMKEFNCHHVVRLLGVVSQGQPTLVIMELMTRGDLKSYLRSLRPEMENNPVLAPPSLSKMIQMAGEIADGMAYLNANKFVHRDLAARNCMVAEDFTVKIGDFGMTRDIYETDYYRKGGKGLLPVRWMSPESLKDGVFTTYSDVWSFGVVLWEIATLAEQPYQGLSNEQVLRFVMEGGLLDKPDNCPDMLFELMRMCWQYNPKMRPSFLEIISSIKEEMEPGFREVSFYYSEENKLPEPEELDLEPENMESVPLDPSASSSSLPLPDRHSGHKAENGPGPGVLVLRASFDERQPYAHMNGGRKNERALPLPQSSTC
# IGF1R and αvβ5 integrin complex with Sdc1, sequence (P06756 31-889 limits assumed): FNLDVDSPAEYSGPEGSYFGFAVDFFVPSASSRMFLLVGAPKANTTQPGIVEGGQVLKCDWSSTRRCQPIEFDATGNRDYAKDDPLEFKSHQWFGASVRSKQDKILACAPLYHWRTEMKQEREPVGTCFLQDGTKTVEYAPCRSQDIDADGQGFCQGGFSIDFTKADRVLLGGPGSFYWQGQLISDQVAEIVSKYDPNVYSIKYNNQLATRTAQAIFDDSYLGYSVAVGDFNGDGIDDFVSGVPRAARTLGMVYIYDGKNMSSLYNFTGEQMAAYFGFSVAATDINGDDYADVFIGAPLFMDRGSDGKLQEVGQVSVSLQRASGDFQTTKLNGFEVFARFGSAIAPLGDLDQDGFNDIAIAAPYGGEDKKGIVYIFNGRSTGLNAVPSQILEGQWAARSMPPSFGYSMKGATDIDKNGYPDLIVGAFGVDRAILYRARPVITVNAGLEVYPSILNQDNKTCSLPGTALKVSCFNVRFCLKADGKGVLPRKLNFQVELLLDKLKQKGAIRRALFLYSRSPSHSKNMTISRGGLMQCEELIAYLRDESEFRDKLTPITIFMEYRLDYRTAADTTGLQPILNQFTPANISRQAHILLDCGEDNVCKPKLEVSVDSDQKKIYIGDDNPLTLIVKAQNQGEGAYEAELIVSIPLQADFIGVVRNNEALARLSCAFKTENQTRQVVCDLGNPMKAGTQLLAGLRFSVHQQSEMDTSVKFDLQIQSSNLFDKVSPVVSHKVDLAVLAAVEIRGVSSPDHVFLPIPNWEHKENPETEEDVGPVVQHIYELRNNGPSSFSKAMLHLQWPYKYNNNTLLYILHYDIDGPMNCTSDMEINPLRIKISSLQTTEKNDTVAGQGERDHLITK
# IGF1R and αvβ5 integrin complex with Sdc1, sequence (P06756 891-1048 limits assumed): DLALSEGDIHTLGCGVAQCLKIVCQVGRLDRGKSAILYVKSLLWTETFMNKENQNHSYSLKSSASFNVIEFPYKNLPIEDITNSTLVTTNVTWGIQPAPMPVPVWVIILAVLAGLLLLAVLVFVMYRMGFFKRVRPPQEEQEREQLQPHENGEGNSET
# IGF1R and αvβ5 integrin complex with Sdc1, sequence (P18084 24-799): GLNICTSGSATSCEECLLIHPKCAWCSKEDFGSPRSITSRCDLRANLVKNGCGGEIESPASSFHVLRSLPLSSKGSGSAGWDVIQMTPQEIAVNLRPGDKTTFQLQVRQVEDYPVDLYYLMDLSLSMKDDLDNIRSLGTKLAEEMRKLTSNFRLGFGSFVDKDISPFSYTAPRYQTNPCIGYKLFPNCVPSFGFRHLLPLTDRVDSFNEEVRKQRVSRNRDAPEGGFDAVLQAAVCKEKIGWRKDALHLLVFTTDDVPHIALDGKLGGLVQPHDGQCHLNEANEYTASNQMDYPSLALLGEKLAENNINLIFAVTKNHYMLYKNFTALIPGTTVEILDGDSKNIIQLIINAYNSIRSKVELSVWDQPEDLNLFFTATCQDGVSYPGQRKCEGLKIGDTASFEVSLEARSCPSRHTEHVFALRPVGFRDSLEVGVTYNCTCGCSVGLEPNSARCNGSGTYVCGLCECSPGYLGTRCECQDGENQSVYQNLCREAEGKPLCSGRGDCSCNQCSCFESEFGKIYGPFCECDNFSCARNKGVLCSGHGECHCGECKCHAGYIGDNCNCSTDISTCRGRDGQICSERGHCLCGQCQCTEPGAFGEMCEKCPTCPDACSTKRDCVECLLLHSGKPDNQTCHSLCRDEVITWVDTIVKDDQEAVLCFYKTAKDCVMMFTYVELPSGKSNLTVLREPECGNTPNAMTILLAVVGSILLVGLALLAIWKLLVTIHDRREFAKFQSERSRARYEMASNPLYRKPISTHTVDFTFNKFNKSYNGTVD
# In short: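 CAG cell lysates from suspension culture were immunoprecipitated with isotype-matched control mIgG1 or mAbs to Sdc1 (B-A38), αvβ5 integrin (P1F6) and/or IGF1R (JBW902), in the presence of test peptide (1 μM) or a variant peptide (1, 3 or 10 μM). Precipitates were probed for Sdc1, IGF1R and αvβ5 integrin.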
# HUVEC endothelial cells = test: Cell growth assay, HUVEC; assay type: cell-based, human; settings: 30 μM peptide, 3 days, Sdc1-positive HUVEC
# In short: (§2)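 Endothelial cells (1–2 × 10^3/well) were grown in complete medium with 30 μM test peptide or its variant for 3 days at 37 °C, 7.5% CO2. Cell number was read by CellTiter-GLO and expressed as % increase relative to untreated cells.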
# HMEC-1 endothelial cells = test: Cell growth assay, HMEC-1; assay type: cell-based, human; settings: 30 μM peptide, 3 days
# In short: as §2
# [2] = system: CAG, RPMI-8226, KMS-12, U266, MM.1R myeloma cells; test: Cell growth assay, human myeloma cells; assay type: cell-based; settings: three-day growth assay, relative to SSTNIGF1R
# In short: (§3)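 Myeloma cells (2.5 × 10^4/well) were grown in RPMI 1640 with 4 mM L-glutamine, 10% FBS and 0.05 mM β-mercaptoethanol; CAG cells also received 40 μg/mL Geneticin. Cells were grown with 30 μM test peptide or its variant for 3 days at 37 °C, 7.5% CO2. Cell number was read by CellTiter-GLO as % increase relative to untreated cells.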
# [3] = system: MCF10A breast epithelial cells; test: Cell growth assay, MCF10A; assay type: cell-based, human; settings: 3, 10 or 30 μM peptide, 3 days
# In short: (§4)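 Adherent cells (1–2 × 10^3/well) were grown with 3, 10 or 30 μM test peptide for 3 days at 37 °C. Carcinoma lines were kept in DMEM with 4 mM L-glutamine, 10% FBS and penicillin/streptomycin; SCC lines also received 1 μg/mL hydrocortisone. Cell number was read by CellTiter-GLO as % increase relative to untreated cells.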
# P3X63Ag8 myeloma cells = test: Cell growth assay, mouse myeloma cells; assay type: cell-based; settings: 30 μM peptide, three-day treatment, complete medium
# In short: as §3
# [4] = system: UM-SCC47, SCC25, MDA-MB-468, MDA-MB-231, MCF-7 and SKBr3 carcinoma cells; test: Cell growth assay, head and neck and breast carcinoma cell panel; assay type: cell-based, human; settings: 3, 10 or 30 μM peptide, 3 days
# In short: as §4
# CAG cells = test: ApoTox-GLO viability/apoptosis and TUNEL assay in CAG cells; assay type: cell-based, human; settings: 24 hr
# In short: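 CAG cells (2.5 × 10^4/well) were grown in complete medium with 1–30 μM test peptide for 24 hr at 37 °C. Viability and caspase activation/apoptosis were read by ApoTox-GLO as % of untreated cells.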
# [5] = Peptide stability in mouse serum; assay type: in vitro ADME; settings: data not shown
# HaCaT keratinocytes = test: Cell growth assay, HaCaT; assay type: cell-based, human; settings: 3, 10 or 30 μM peptide, 3 days
# In short: as §4
# HUVECs = test: Stress and apoptosis marker antibody array, HUVEC; assay type: cell-based, human; settings: 30 μM, 24 hr
# ASK1 = assay type: cell-based, human; settings: CAG and MM.1R cells, 10 μM
# In short: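 ASK1 or Sdc1 was immunoprecipitated from cell lysates (0.5–1.0 mg input per sample), with or without competing test peptide. Lysis buffer contained protease and phosphatase inhibitors. Blots were probed for co-precipitated ASK1 and Sdc1, total ASK1, and phospho-ASK1 (pThr838/Thr845, pSer83, pSer966/Ser967).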
# [6] = Peptide stability in bovine serum; assay type: in vitro ADME; settings: data not shown
# HUVEC(Sdc1−) = test: Cell growth assay, HUVEC isolate lacking Sdc1; assay type: cell-based, human; settings: 30 μM peptide, 3 days
# In short: as §2
# [7] = system: CAG and MM.1R myeloma cells; test: Stress and apoptosis marker antibody array, myeloma cells; assay type: cell-based, human; settings: CAG and MM.1R cells, 30 μM, over 9 hr
# [8] = system: MDA-MB-231 breast carcinoma cells; test: Stress and apoptosis marker antibody array, MDA-MB-231; assay type: cell-based, human; settings: MDA-MB-231, 30 μM, up to 24 hr; compared with HUVEC response
# In short: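 MDA-MB-231 cells in complete medium were treated with or without 30 μM test peptide for 1, 3, 9 or 24 hr. Whole-cell lysates from equal cell equivalents were run on a stress and apoptosis signalling antibody array. Relative fluorescence at 700 nm was read per target, in two separate experiments.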
# [9] = 1 μM JNK-IN-8 with 30 μM SSTNIGF1R, 9 hr
# [10] = 10 μM SP600125 with SSTNIGF1R, data not shown
molecule,measurement,setting,value
Cc1cc(NC(=O)c2cccc(NC(=O)/C=C/CN(C)C)c2)ccc1Nc1nccc(-c2cccnc2)n1 [JNK-IN-8],block of SSTNIGF1R-induced caspase 3/7 activation,CAG myeloma cells; [9],complete block
same,block of SSTNIGF1R-induced caspase 3/7 activation,MM.1R myeloma cells; [9],complete block
Oc1c2ccccc2c2c3c(cccc13)N=N2 [SP600125],block of SSTNIGF1R-induced caspase 3/7 activation,CAG myeloma cells; [10],Near identical results
same,block of SSTNIGF1R-induced caspase 3/7 activation,MM.1R myeloma cells; [10],Near identical results
SSTNIGF1R-T: truncated synstatin peptide comprising amino acids 94–119 of Sdc1 (AGEKPEEGEPVLHVEAEPGFTARDKE),effect on tumor angiogenesis,CAG myeloma xenografts; MECA-32 staining intensity,no significant effect
same,disruption of capture of IGF1R and αvβ5 integrin by Sdc1,"[1]; 1, 3 or 10 μM peptide, myeloma cell lysates",disrupts capture of IGF1R and αvβ5 integrin by Sdc1
same,fold less effective than SSTNIGF1R at disrupting IGF1R capture by Sdc1,"[1]; myeloma cells, relative to SSTNIGF1R",3–10 fold
same,growth of HUVEC endothelial cells,HUVEC endothelial cells,without effect
same,growth of HMEC-1 endothelial cells,HMEC-1 endothelial cells,without effect
same,fold less effective than SSTNIGF1R at causing myeloma cell loss,[2],3–10 fold
SSTNIGF1R: peptide that inhibits IGF1R capture by Sdc1; comprised of amino acids 92–119 in mouse Sdc1 (LPAGEKPEEGEPVLHVEAEPGFTARDKE),growth of non-transformed MCF10A breast epithelial cells,[3],unaffected
same,growth of mouse myeloma cells,P3X63Ag8 myeloma cells,significantly reduced
same,growth of head and neck and breast carcinoma cells,[4],reduced growth
same,apoptosis by TUNEL assay,CAG cells; 30 μM,DNA fragmentation
same,apoptosis: caspase activation (ApoTox-GLO),CAG cells; 1–30 μM,executioner caspase activation
same,cell viability (ApoTox-GLO),CAG cells; 1–30 μM,significant loss of viability
same,activity retained after incubation in mouse serum,[5],retains full activity
same,reduction of blood vessel density in residual tumors,CAG myeloma xenografts; MECA-32 staining intensity,over 90%
same,tumors eradicated,"CAG myeloma xenografts; nude mice, CAG tumors, 8 tumors per cohort",3 of the 8
same,growth of non-transformed HaCaT keratinocytes,HaCaT keratinocytes,unaffected
same,increase in caspase 3/7 activity relative to vehicle,"CAG myeloma cells; 30 μM SSTNIGF1R alone, 9 hr",~5 fold
same,apoptosis markers (antibody array),HUVECs,"Activation of the JNK pathway and caspase-3, and a reduction in levels of IkBα"
same,co-immunoprecipitation of ASK1 with Sdc1,ASK1,prevented
same,activity retained after incubation in bovine serum,[6],retains full activity
same,growth of HUVEC endothelial cells,HUVEC endothelial cells,inhibits the growth
same,growth of HMEC-1 endothelial cells,HMEC-1 endothelial cells,inhibits the growth
same,growth of HUVEC isolate lacking Sdc1,HUVEC(Sdc1−),insensitive
same,apoptosis markers (antibody array),[7],"increased phosphorylation of p53 (Ser15), activation of JNK and activation of caspase-3"
same,apoptosis markers (antibody array),[8],almost identical apoptotic response
